Test results from ChEMBL document CHEMBL1145520, “RAS-RAF-MEK-dependent oxidative cell death involving voltage-dependent anion channels” (Nature, 2007).
The source made the active and inactive calls. No cut-off for these calls is given here.

Tests used:
[1] = tested on: BJ; assay: Induction of cell death in human BJ cells expressing TERT, LT, ST and RAS G12V mutant genes; type: functional, cell-based
[2] = tested on: BJ; assay: Induction of cell death in human BJ cells expressing TERT, LT, ST and RAS G12V mutant genes at 13 uM; type: functional
[3] = tested on: BJ; assay: Induction of mitochondrial structural integrity loss in human BJ cells expressing TERT, LT, ST and RAS G12V mutant genes cells at 37 uM after 10 hrs; type: functional, cell-based
How it was run: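 BJ-TERT/LT/ST/RASV12 cells exposed 10 h to erastin (37 µM per legend; 20 µg/ml in methods), then fixed in 2.5% glutaraldehyde in 0.1 M Sorenson's buffer pH 7.2 and post-fixed in 1% OsO4. Sections stained with uranyl acetate/lead citrate.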

[4] = tested on: BJ; assay: Induction of cytochrome c release in cytosolic fraction of human BJ cells expressing TERT, LT, ST and RAS G12V mutant genes at 20 ug/ml; type: functional, cell-based
How it was run: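 BJ-TERT/LT/ST/RASV12 cells seeded 3 × 10^6 per dish, incubated overnight at 37 °C, 5% CO2, then exposed to erastin 20 µg/ml for 6–26 h. Fractionated on ice by needle lysis: nuclei spun out at 400g, mitochondria pelleted at 10,500g. Cytochrome c detected by western blot in cytosolic and mitochondrial fractions.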

[5] = target: T1, Mitogen-activated protein kinase; ERK1/ERK2 (Homo sapiens) (UniProt P27361+P28482); assay: Effect on ERK1/2 phosphorylation in human HL60 cells by Western blot; type: cell-based; conditions: HL-60
How it was run: (§1)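 Washed cells were lysed in pH 7.4 HEPES buffer containing orthovanadate, NaF, pyrophosphate, β-glycerophosphate and protease inhibitors. Lysates were run on SDS-PAGE, transferred to PVDF and blocked 1 h at room temperature. Blots were probed with a multiplex phospho-signalling antibody cocktail and read by infrared fluorescence scanning.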

[6] = tested on: BJ; assay: Induction of cell death in human BJ cells expressing TERT, LT, ST and RAS G12V mutant genes cells in presence of MEK 1/2 inhibitor by trypan blue exclusion method; type: functional, cell-based
How it was run: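 BJ-TERT/LT/ST/RASV12 cells were co-treated for 48 h with 1.5 µM erastin plus 20 µM U0126, 10 µM MEK inhibitor I or 50 µM MEK1/2 inhibitor. Viability was measured by automated Trypan blue exclusion of trypsinized cells resuspended in growth medium; n = 2 or 3.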

[7] = Induction of cell death in human TC71 cells; type: functional, cell-based
[8] = target: T1, Mitogen-activated protein kinase; ERK1/ERK2 (Homo sapiens); assay: Effect on ERK1/2 phosphorylation in human TC71 cells by Western blot; type: cell-based; how it was run: as §1
[9] = tested on: HeLa; assay: Induction of PARP1 cleavage in human HeLa cells; type: functional, cell-based
How it was run: (§2)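 Cells were left untreated or given staurosporine or erastin for 6 or 8 h. Lysates were analysed by western blot for full-length and cleaved PARP1, with actin as loading control.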

[10] = target: T1, Mitogen-activated protein kinase; ERK1/ERK2 (Homo sapiens); assay: Effect on ERK1/2 phosphorylation in human SKES1 cells by Western blot; type: cell-based; how it was run: as §1
[11] = tested on: BJ; assay: Increase in intracellular oxidative species in human BJ cells expressing TERT, LT, ST and RAS G12V mutant genes cells at 4.6 uM; type: functional, cell-based
How it was run: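 Cells seeded at 3 × 10^5 per 60 mm dish were grown overnight, then exposed to 4.6 erastin for 2–12 h; H2O2 for 5 min served as positive control. Cells were loaded with H2DCF-DA for 10 min, trypsinized, PBS-washed and stained with propidium iodide. Read-out was flow cytometry as percent of cells with DCF fluorescence in gate M1; n = 2.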

[12] = target: T1, Mitogen-activated protein kinase; ERK1/ERK2 (Homo sapiens); assay: Effect on ERK1/2 phosphorylation in TERT expressing human BJ cells by Western blot; type: cell-based; how it was run: as §1
[13] = tested on: SK-ES1; assay: Induction of cell death in human SK-ES-1 cells; type: functional, cell-based
[14] = target: T1, Mitogen-activated protein kinase; ERK1/ERK2 (Homo sapiens); assay: Effect on ERK1/2 phosphorylation in human A673 cells by Western blot; type: cell-based; how it was run: as §1
[15] = tested on: BJ; assay: Prevention of induction of cell death in human BJ cells expressing TERT, LT, ST and RAS G12V mutant genes cells after 24 hrs in presence of alpha-tocopherol; type: functional, cell-based
How it was run: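 BJ-TERT/LT/ST/RASV12 cells treated 24 h with erastin across roughly 1–2.5 µM, together with DMSO or an antioxidant (α-tocopherol, BHT or β-carotene). Viability read afterwards.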

[16] = target: T1, Mitogen-activated protein kinase; ERK1/ERK2 (Homo sapiens); assay: Effect on ERK1/2 phosphorylation in human BJ cells expressing TERT, LT, ST and RAS G12V mutant genes cells by Western blot; type: cell-based; how it was run: as §1
[17] = tested on: HT-1080; assay: Suppression of induction of cell death in human HT1080 cells at […] by Alamar Blue assay in presence of in presence of alpha-tocopherol; type: functional, cell-based
[18] = tested on: Calu-1; assay: Inhibition of human Calu1 cells expressing KRAS with activating mutations by trypan blue exclusion assay; type: functional, cell-based
How it was run: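 Calu-1 lung carcinoma cells (activating KRAS mutation) treated with erastin dilutions. Viability measured by Trypan blue exclusion with an automated cell viability analyser after trypsinization and resuspension in growth medium. IC50 derived from the dose series.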

[19] = tested on: BJ; assay: Induction of cell death in human BJ cells expressing TERT, LT, ST and RAS G12V mutant genes cells in presence of PD-98059 by trypan blue exclusion method; type: functional, cell-based
[20] = tested on: BJ; assay: Induction of cell death in TERT expressing human BJ cells; type: functional, cell-based
[21] = target: T1, Mitogen-activated protein kinase; ERK1/ERK2 (Homo sapiens); assay: Effect on ERK1/2 phosphorylation in human HT1080 cells by Western blot; type: cell-based; conditions: HT-1080; how it was run: as §1
[22] = Induction of cell death in human EWS502 cells; type: functional, cell-based
[23] = tested on: HeLa; assay: Induction of cell death in human HeLa cells; type: functional, cell-based
[24] = target: T1, Mitogen-activated protein kinase; ERK1/ERK2 (Homo sapiens); assay: Effect on ERK1/2 phosphorylation in human U937 cells by Western blot; type: cell-based; conditions: U-937; how it was run: as §1
[25] = Induction of cell death in human TC32 cells; type: functional, cell-based, TC-32
[26] = tested on: SW982; assay: Induction of cell death in human SW982 cells; type: functional
[27] = tested on: HT-1080; assay: Suppression of induction of cell death in human HT1080 cells at […] by Alamar Blue assay in presence of glutathione; type: functional, cell-based
[28] = Induction of cell death in human MES-SA cells; type: functional, cell-based
[29] = tested on: HT-1080; assay: Induction of PARP1 cleavage in human HT1080 cells; type: functional, cell-based; how it was run: as §2
[30] = tested on: SW872; assay: Induction of cell death in human SW872 cells; type: functional
[31] = tested on: HT-1080; assay: Induction of cell death in human HT1080 cells in presence of MEK inhibitor by trypan blue exclusion method; type: functional, cell-based
[32] = tested on: BJ; assay: Induction of cell death in human BJ cells expressing TERT, LT, ST and RAS G12V mutant genes cells at 9 uM; type: functional, cell-based
[33] = tested on: HCT-116; assay: Induction of cell death in human HCT116 cells; type: functional
[34] = tested on: A673; assay: Induction of cell death in human A673 cells; type: functional, cell-based
[35] = target: T1, Mitogen-activated protein kinase; ERK1/ERK2 (Homo sapiens); assay: Effect on ERK1/2 phosphorylation in human TC32 cells by Western blot; type: cell-based; how it was run: as §1

T1 sequence (P27361 whole entry, looked up): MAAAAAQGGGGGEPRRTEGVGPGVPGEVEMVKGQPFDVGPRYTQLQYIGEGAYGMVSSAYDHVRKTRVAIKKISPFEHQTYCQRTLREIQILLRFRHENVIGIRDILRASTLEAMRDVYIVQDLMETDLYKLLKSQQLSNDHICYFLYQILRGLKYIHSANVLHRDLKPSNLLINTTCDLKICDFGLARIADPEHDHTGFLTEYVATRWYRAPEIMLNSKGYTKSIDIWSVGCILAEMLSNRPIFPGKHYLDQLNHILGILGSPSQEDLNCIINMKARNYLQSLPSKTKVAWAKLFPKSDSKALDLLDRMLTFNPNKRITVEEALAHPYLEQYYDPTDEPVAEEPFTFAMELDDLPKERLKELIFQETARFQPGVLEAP
T1 sequence (P28482 whole entry, looked up): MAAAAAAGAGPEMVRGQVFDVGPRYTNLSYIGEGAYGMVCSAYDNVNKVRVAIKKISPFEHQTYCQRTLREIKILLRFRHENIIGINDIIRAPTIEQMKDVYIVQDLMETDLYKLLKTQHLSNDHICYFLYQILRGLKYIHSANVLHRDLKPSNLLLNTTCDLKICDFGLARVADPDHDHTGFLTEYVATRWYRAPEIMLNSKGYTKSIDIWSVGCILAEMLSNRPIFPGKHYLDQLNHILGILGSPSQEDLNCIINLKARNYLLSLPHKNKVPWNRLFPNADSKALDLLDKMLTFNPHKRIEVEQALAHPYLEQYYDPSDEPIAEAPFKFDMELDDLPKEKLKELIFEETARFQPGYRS

With `CCOc1ccccc1-n1c(C(C)N2CCN(C(=O)COc3ccc(Cl)cc3)CC2)nc2ccccc2c1=O` (centres undefined) [ERASTIN] the Activity [1] was 100%, the EC50 ([1]; Homo sapiens, BJ) was 6 µM and the Activity [2] was 100%. The Activity [3] was “Active”, the Activity [4] was “inactive” and the Activity [5] was 0.1 a.u. It also gave an IC50 [6] of 2 µM, an Activity [7] of 92% and an EC50 ([7]; Homo sapiens, TC-71) of 10 µM. For the same compound, the Activity [8] was 0.23 a.u, the Activity [9] was “inactive” and the Activity [10] was 0.25 a.u. For the same compound, the Activity [11] was “Active”, the Activity [12] was 0.09 a.u and the Activity [13] was 96%. For the same compound, the EC50 ([13]; Homo sapiens, SK-ES1) was 7 µM, the Activity [14] was 0.66 a.u and the Activity [15] was “Active”. For the same compound, the Activity [16] was 0.92 a.u, the Activity [17] was “Active” and the IC50 [18] was 4 µM. For the same compound, the IC50 [19] was 0.9 µM, the Activity [20] was 22% and the EC50 ([20]; Homo sapiens, BJ) was 10 µM. It also gave an Activity [21] of 0.53 a.u, an Activity [22] of 42% and an EC50 ([22]; Homo sapiens, EWS502) of 10 µM. For the same compound, the Activity [23] was 94%, the EC50 ([23]; Homo sapiens, HeLa) was 0.6 µM and the Activity [24] was 0.27 a.u. For the same compound, the Activity [25] was 88%, the EC50 ([25]; Homo sapiens, TC-32) was 8 µM and the Activity [26] was 0%. The Activity [27] was “Active”, the Activity [28] was 100% and the EC50 ([28]; Homo sapiens, MES-SA) was 3 µM. The Activity [29] was “inactive”, the Activity [30] was 0% and the IC50 [31] was 2.5 µM. For the same compound, the Activity [32] was “Active”, the Activity [33] was 0% and the Activity [34] was 54%. The EC50 ([34]; Homo sapiens, A673) was 30 µM and the Activity [35] was 0.12 a.u.
